Structures are written as SMILES.

Consider 1 compound from publication PMC3361572 (Chemistry & biology, 2012).

Data set [1] concerns the target T1, FAAH (Rattus norvegicus, UniProt P97612).
T1 sequence (P97612 1-579): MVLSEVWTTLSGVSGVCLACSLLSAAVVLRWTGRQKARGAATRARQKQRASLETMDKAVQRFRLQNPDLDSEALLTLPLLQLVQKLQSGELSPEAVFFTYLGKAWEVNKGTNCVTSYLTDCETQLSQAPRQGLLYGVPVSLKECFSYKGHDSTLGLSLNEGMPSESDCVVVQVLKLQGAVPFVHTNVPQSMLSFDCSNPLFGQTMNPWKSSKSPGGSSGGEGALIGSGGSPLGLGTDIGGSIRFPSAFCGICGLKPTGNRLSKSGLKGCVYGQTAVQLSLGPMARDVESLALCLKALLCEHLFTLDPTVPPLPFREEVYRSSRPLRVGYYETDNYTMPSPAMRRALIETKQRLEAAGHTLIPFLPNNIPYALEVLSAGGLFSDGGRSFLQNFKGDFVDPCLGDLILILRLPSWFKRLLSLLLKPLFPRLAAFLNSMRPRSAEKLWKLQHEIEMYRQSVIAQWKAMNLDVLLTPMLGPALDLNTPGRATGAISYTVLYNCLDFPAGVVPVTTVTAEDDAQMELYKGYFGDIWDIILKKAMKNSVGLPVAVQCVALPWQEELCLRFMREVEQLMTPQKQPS
Put plainly: competitive ABPP of brain from KML29-treated rats. It counts as in vivo. Particulars: Wistar rats, 1–40 mg kg^−1 i.p., 4 h. In short, it runs like this: (§1)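 Wistar rats were injected i.p. with the test compound (1–40 mg kg−1) or vehicle. Vehicle was saline:emulphor:ethanol 18:1:1, with prolonged sonication and mild heating to dissolve. Rats were killed at 4 h. Brain, liver, lung and spleen proteomes were labelled with FP-Rh, separated by SDS-PAGE and scanned for in-gel fluorescence. Inhibition was scored as reduced probe labelling. n = 3 rats/group.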

Data set [2] can be described thus: dissolution in dosing vehicle. It counts as physicochemical. In short, it runs like this:
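Test compound was dissolved with prolonged sonication and mild heating. Vehicle was PEG for oral dosing, or saline:emulphor:ethanol (18:1:1) for i.p. dosing.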

In data set [3] the target is T1, FAAH. Put plainly: brain AEA hydrolytic activity from KML29-treated rats. The following applies: 1–40 mg kg^−1 i.p., 4 h. It counts as in vivo. Summed up: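 Wistar rats received the test compound i.p. (1–40 mg kg−1 in saline:emulphor:ethanol 18:1:1) or vehicle and were killed after 4 h. Brain MAGL and FAAH activities were measured as hydrolysis of 2-AG and AEA, respectively. Means ± SEM, n = 3 rats/group, compared with vehicle-treated rats.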

In data set [4] the test system is carboxylesterase (CES) enzymes. Put plainly: gel-based ABPP of liver, lung and spleen from inhibitor-treated mice. It counts as in vivo, mouse.
The target in data set [5] is T2, MAGL (Rattus norvegicus, UniProt Q8R431).
T2 sequence (Q8R431 1-303): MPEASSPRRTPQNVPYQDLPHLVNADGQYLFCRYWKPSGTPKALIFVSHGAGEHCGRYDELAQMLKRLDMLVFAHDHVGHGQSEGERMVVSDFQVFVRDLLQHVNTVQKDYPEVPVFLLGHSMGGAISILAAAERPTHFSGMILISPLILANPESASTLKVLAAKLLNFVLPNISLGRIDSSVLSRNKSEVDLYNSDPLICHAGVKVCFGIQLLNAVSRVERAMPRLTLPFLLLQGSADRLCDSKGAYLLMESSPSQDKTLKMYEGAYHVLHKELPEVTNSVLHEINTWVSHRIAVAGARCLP
Put plainly: competitive ABPP of brain from KML29-treated rats. It counts as in vivo. The following applies: Wistar rats, 40 mg kg^−1 i.p., 4 h. Summed up:
as §1

For data set [6], the target named is T3, MAGL (Mus musculus, UniProt O35678).
T3 sequence (O35678 1-303): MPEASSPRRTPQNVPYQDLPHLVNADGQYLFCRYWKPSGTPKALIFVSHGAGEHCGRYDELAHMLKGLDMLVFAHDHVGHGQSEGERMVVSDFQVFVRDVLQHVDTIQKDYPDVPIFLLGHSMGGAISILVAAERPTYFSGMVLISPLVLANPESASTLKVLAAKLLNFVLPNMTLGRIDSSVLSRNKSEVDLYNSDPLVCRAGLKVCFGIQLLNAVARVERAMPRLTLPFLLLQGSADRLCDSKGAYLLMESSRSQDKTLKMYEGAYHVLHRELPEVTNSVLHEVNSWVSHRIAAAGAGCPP
Put plainly: gel-based ABPP of peripheral tissues from inhibitor-treated mice. It counts as in vivo. The following applies: 1 mg kg^−1 p.o., 4 h, liver, lung, spleen.

The next data set deals with T4, hFAAH (Homo sapiens, UniProt O00519).
T4 sequence (O00519 1-579): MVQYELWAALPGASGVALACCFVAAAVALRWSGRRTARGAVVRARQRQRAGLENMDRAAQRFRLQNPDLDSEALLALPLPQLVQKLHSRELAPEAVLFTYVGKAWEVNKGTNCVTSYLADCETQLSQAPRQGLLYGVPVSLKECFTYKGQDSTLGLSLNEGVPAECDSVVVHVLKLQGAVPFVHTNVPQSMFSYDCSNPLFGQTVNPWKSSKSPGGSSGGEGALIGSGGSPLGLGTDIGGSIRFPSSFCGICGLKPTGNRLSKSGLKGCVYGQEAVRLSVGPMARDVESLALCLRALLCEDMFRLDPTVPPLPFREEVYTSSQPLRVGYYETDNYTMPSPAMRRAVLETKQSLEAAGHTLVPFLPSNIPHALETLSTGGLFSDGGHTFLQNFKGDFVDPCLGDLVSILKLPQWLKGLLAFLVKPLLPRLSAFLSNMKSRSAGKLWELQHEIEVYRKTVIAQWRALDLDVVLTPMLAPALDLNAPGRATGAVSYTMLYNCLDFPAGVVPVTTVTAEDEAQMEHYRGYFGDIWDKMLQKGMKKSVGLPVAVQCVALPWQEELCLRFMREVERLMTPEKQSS
Put plainly: substrate hydrolysis assay. It counts as biochemical.

Data set [7] concerns the target T3, MAGL. Put plainly: competitive ABPP of brain from inhibitor-treated mice. It counts as in vivo. The following applies: for blockade of MAGL activity in brain: C57Bl/6 mice, 4 h.
The target of data set [8] is T3, MAGL. Put plainly: 2-AG hydrolytic activity of brain tissue from treated mice. It counts as in vivo. The following applies: KML29-treated mice, 1–40 mg kg^−1 p.o.

Regarding `O=C(OC(C(F)(F)F)C(F)(F)F)N1CCC(C(O)(c2ccc3c(c2)OCO3)c2ccc3c(c2)OCO3)CC1` [KML29], the “cross-reactivity with brain FAAH” value at FAAH [1] is given as “without any detectable cross-reactivity”. The “dissolution in vehicles for p.o. (PEG) or i.p. [saline:emulphor:ethanol (18:1:1)] administration” value in [2] is “Prolonged sonication and mild heating were also required”. Moreover, on FAAH [3], the “brain AEA hydrolytic activity” value is on record as “not affected at any dose”. Moreover, in data set [4] (40 mg kg^−1 p.o., six days), the “CES inhibition in peripheral tissues, chronic dosing” value was “minimal cross-reactivity with CES enzymes”. Also, the “doses at which CES cross-reactivity (single ~70 kDa enzyme) was detected” value in data set [4] (p.o., 4 h, peripheral tissues) was in the range of 20 to 40 mg/kg. The “inhibition of brain MAGL” value on MAGL [5] is given as over 90%. At MAGL [6], the “MAGL inhibition in peripheral tissues” value was “near-complete blockade of MAGL”. Also, at hFAAH, the “AEA hydrolysis by hFAAH” value is “undiminished AEA hydrolysis up to 50 μM”. Moreover, the “blockade of MAGL activity in brain” value at MAGL [7] (5 mg kg^−1 p.o.) was “partial inhibition”; on MAGL [7] (20 mg kg^−1 p.o.), “maximal inhibition”. Further, the “time until which brain MAGL inhibition was sustained” value at MAGL [7] (mice, single oral dose 20 mg kg^−1) was in the range of 12 to 24 h. For the same compound, the “time post-administration of maximal inhibition of brain MAGL” value on MAGL [7] (mice, single oral dose 20 mg kg^−1, earliest time point tested) was at most 1 h. The “residual MAGL activity in brain proteomes (substrate assay)” value at MAGL [8] was “dose-dependent inhibition of MAGL”.
